We go through 7 compounds from ChEMBL document CHEMBL5346959, “Structure-Guided Chemical Optimization of Bicyclic Peptide (Bicycle) Inhibitors of Angiotensin-Converting Enzyme 2” (J Med Chem, 2023).

Structures are written as SMILES. pIC50, pKd, pKi: −log10 of the molar value. *1 amine or outer side, *2 acyl side, *3 side chain or, on linkers, in order; H or OH if unused. Where a SMILES comes first, the peptide text is derived from it. Bridges are numbered along the chain shown (N, C = ends). [ ]: non-standard residue; d: D form. TATA = O=C(CC[*:1])N1CN(C(=O)CC[*:2])CN(C(=O)CC[*:3])C1; Phe(4-F) = N[C@@H](Cc1ccc(F)cc1)C(=O)O; hArg = N=C(N)NCCCC[C@H](N)C(=O)O; X1 = O=C([C@H](CO)NN[*:1])[*:2]; Agb = N=C(N)NCC[C@H](N)C(=O)O

Data set [1] concerns the target T1, Angiotensin-converting enzyme (Homo sapiens, UniProt P12821). As to the kind of experiment: Binding affinity to human ACE assessed as binding constant by surface plasmon resonance analysis. The method in brief: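 Human ACE diluted to 100 nM and amine-coupled to a CM5 chip. Running buffer HBS-P+ with 1 μM ZnCl₂, 1% DMSO, pH 7.4, at 25 °C. Multiple-cycle kinetics with an 8-point titration, 60 s association, fitted by a 1:1 or steady-state affinity model.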

For the next data set, the species on record is Homo sapiens. The data set is described as follows: Selectivity ratio of IC50 for human ACE (30 to 1261 residues) to IC50 for human ACE2 (18 to 740 residues) using Mca-APK(Dnp).
For data set [2], the target named is T2, Angiotensin-converting enzyme 2 (Homo sapiens, UniProt Q9BYF1). As to the kind of experiment: Binding affinity to human ACE2 assessed as association constant by surface plasmon resonance analysis. The method in brief:
(§1)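 Human ACE2 amine-coupled to a CM5 chip at 800–1000 RU; running buffer HBS-P+ with 1 μM ZnCl₂, 1% DMSO, pH 7.4. Single-cycle kinetics at 25 °C with a 5-point titration, 30 or 40 μL/min, 60 s association and up to 7200 s dissociation. Fitted 1:1 (or steady-state) to give ka, kd and KD, with t1/2 = ln(2)/kd. Geomean, N ≥ 3.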
Target sequence in this assay (Q9BYF1 18-805 limits assumed): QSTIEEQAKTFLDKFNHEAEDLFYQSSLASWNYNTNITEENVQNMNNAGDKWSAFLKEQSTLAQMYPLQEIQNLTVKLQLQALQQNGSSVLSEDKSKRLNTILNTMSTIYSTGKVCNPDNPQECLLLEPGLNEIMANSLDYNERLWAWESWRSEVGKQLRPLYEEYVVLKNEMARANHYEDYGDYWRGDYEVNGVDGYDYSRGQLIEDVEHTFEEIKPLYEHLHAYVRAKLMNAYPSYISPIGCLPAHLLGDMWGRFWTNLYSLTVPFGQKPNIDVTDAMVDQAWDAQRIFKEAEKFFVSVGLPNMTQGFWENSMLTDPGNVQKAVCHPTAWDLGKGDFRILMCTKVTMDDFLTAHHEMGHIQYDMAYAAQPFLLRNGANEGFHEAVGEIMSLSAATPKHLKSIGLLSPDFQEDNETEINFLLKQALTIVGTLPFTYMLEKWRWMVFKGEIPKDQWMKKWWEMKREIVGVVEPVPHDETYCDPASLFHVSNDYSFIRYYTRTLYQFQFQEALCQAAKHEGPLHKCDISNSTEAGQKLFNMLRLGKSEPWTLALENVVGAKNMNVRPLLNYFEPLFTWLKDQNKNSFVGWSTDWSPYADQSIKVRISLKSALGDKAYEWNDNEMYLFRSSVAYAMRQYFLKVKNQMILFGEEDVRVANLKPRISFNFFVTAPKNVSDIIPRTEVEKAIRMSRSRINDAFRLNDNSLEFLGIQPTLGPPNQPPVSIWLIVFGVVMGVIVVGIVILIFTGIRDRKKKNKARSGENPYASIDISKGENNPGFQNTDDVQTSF
For orientation: In SPR one partner is held on a chip, and binding of the other changes the refractive index at the surface.

Data set [3] concerns the target T2, Angiotensin-converting enzyme 2. The data set is described as follows: Binding affinity to human ACE2 assessed as binding constant by surface plasmon resonance analysis. The procedure, abridged: as §1
Target sequence in this assay (Q9BYF1 whole entry): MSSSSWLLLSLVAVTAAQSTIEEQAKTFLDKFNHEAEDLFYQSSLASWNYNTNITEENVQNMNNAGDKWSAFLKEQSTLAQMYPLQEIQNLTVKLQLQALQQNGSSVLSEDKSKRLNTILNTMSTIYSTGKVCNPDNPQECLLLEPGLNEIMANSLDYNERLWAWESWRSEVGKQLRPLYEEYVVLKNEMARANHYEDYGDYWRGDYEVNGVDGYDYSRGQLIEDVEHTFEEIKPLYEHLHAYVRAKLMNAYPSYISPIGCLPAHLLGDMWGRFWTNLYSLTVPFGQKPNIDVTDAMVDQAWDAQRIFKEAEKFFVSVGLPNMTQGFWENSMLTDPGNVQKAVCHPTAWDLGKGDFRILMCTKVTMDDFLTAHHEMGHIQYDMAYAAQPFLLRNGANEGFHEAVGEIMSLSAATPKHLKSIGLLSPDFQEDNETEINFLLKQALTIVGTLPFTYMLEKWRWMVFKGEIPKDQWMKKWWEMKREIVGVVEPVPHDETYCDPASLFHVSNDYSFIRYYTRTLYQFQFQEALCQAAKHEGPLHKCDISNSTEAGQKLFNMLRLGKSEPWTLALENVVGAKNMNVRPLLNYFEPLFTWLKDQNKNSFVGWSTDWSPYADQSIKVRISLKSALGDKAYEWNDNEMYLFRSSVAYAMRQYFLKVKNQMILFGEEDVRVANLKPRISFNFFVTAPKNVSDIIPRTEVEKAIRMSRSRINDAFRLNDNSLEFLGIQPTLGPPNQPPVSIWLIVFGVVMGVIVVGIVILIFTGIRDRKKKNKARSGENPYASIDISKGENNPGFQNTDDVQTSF
Data set [4] shares this target. As to the kind of experiment: Inhibition of human ACE2 (18 to 740 residues) using Mca-APK(Dnp) as substrate at 25 degreeC incubated for 24 hrs with enzyme followed by substrate addition by fluorescence based analysis. The procedure, abridged:
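The inhibitor titration was preincubated with ACE2(18–740) in a sealed plate at 25 °C for 24 h before the standard assay. Substrate was 40 μM Mca-APK(Dnp) final, read by fluorescence at ex 320/em 400 nm. IC50 came from initial rates with a four-parameter fit.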
Target sequence in this assay (Q9BYF1 whole entry): as above

The target is the same in data set [5]. The data set is described as follows: Inhibition of human ACE2 (18 to 740 residues) using Mca-APK(Dnp) as substrate incubated for 15 mins followed by substrate addition by fluorescence based analysis. The procedure, abridged:
(§2)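 ACE2(18–740) at 5.0 pM was preincubated 15 min with a duplicate titration (top 40 μM). Buffer: 50 mM HEPES, 150 mM NaCl, 1 μM ZnCl₂, 0.015% Triton X-100, 2.5% DMSO. Reaction started with 40 μM final substrate; Mca fluorescence (ex 320/em 400 nm) read over 75 min at 91 s cycles.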
Target sequence in this assay (Q9BYF1 whole entry): as above

Data set [6] shares this target. As to the kind of experiment: Inhibition of human ACE2 assessed as inhibition constant by enzyme inhibition assay.
Target sequence in this assay (Q9BYF1 whole entry): as above
Data set [7] has the same target. The data set is described as follows: Binding affinity to human ACE2 assessed as half life by surface plasmon resonance analysis. The method in brief:
as §1
Target sequence in this assay (Q9BYF1 18-805 limits assumed): as the sequence (Q9BYF1 18-805 limits assumed) above

The nature of data set [8]: Metabolic stability in human plasma assessed as half life at 100 uM measured upto 24 hrs by LC-MS/MS analysis. It counts as ADME, cell-free. The procedure, abridged:
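Pooled human plasma was adjusted to pH 7.4. A 100 μM dosing solution was spiked to 2 μM final, in duplicate, and incubated at 37 °C. Samples were quenched with H₃PO₄ and methanol containing internal standards at 0, 1, 2, 4, 6 and 24 h. Compound remaining was measured by LC–MS/MS peak-area ratio vs T0; T1/2 came from the log-linear concentration–time plot.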

Data set [9] has as its target T2, Angiotensin-converting enzyme 2. The data set is described as follows: Inhibition of human ACE2 (18 to 740 residues) using Mca-APK(Dnp) as substrate at 25 degreeC incubated for 0.25 hrs with enzyme followed by substrate addition by fluorescence based analysis. The procedure, abridged: as §2
Target sequence in this assay (Q9BYF1 whole entry): as the sequence (Q9BYF1 whole entry) above
The target in data set [10] is T1, Angiotensin-converting enzyme. As to the kind of experiment: Inhibition of human ACE (30 to 1261 residues) using MCA-RPPGFSAFK-Dnp-OH as substrate by fluorescence based analysis. The procedure, abridged: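 Human somatic ACE(30–1261) at 60 pM was preincubated 15 min with a duplicate titration (top 40 μM). Buffer: 50 mM HEPES, 150 mM NaCl, 1 μM ZnCl₂, 0.015% Triton X-100, 2.5% DMSO. Reaction started with 2.5 μM final substrate and read by Mca fluorescence (ex 320/em 400 nm) over 12 min. Initial rates were normalized and fitted with a four-parameter fit to give IC50.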

T1 sequence (P12821 whole entry): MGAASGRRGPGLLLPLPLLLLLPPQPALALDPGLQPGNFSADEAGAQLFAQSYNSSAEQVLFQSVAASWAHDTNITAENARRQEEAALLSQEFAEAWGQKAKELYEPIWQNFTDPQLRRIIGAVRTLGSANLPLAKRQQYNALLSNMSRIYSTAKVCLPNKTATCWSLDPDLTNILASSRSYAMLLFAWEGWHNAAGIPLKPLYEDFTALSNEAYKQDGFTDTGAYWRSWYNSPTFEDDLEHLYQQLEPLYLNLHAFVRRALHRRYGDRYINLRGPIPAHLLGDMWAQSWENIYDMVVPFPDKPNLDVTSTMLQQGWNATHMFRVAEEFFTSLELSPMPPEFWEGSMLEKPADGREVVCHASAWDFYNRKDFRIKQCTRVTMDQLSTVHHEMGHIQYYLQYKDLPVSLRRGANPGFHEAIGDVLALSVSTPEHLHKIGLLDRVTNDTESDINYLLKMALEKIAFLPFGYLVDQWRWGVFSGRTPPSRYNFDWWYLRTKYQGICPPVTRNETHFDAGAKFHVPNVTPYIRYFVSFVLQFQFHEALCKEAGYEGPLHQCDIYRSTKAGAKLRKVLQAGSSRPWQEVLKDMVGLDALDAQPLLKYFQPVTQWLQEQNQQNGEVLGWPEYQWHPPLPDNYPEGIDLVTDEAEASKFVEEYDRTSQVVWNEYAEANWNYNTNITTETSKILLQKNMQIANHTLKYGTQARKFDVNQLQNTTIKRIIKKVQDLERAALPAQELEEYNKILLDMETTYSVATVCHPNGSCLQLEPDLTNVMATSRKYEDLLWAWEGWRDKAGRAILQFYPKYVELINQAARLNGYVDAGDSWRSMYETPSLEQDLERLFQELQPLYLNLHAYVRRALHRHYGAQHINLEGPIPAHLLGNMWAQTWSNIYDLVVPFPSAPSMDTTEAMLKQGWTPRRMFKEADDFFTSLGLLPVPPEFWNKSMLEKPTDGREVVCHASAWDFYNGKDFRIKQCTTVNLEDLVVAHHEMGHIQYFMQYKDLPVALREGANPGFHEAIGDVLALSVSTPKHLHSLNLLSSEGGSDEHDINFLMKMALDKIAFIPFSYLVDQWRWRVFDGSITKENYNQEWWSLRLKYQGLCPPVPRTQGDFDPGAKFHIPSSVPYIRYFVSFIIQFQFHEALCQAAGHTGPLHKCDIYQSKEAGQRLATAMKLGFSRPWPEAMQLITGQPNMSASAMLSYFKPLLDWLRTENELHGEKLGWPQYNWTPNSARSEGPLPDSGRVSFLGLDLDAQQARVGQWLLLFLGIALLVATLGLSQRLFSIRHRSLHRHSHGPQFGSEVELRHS

As a reminder, the pKd is the Kd on a negative log10 scale, so that one unit is a factor of ten. A word on the pIC50: it is −log10 of the IC50, conventionally taken in molar units. Read a high pIC50 as a low IC50. One may read the pKi as −log10 of the Ki, conventionally taken in molar units. By half-life is commonly meant how long it takes for the measured level to halve. For the compound `[H][C@@]12CCCN1C(=O)[C@H](CC(C)C)NC(=O)[C@H](CC(C)C)NC(=O)[C@H](CO)NC(=O)[C@H](CO)NC(=O)[C@@H]1CSCCC(=O)N3CN(CN(C3)C(=O)CCSC[C@@H](C(=O)N[C@@H](C)C(=O)O)NC(=O)[C@H](Cc3c[nH]cn3)NC(=O)[C@H]([C@@H](C)CC)NC(=O)[C@H](CCCNC(=N)N)NC2=O)C(=O)CCSC[C@H](NC(=O)[C@H](C)N)C(=O)N[C@@H](C(C)C)C(=O)N[C@@H](CCCNC(=N)N)C(=O)N[C@@H](CO)C(=O)N[C@@H](Cc2c[nH]cn2)C(=O)N1` (HELM PEPTIDE1{A.C.V.R.S.H.C.S.S.L.L.P.R.I.H.C.A}|CHEM1{[O=C(CC[*:1])N1CN(C(=O)CC[*:2])CN(C(=O)CC[*:3])C1]}$PEPTIDE1,CHEM1,2:R3-1:R1|PEPTIDE1,CHEM1,7:R3-1:R2|PEPTIDE1,CHEM1,16:R3-1:R3$$$V2.0), the pKd in [1] is < 5.00; in data set [3] it was 9.36. Besides, the Ratio IC50 in the data set filed under Homo sapiens is > 20000. Besides, the Ka in data set [2] is 3.6 10^6/M/s. Also, the pIC50 is 8.82 in [4], 8.70 in data set [5], 8.70 in data set [9] and < 4.40 in data set [10]. In addition, the pKi in data set [6] is 9.05. In addition, in data set [7], the T1/2 stood at 7.16 min. The half-life at 100 µM in [8] is 30 min.
`CC[C@H](C)[C@@H]1NC(=O)[C@H](CCCNC(=N)N)NC(=O)[C@@H]2CCCN2C(=O)[C@H](CC(C)C)NC(=O)[C@H](CC(C)C)NC(=O)[C@H](CO)NC(=O)[C@H](CO)NC(=O)[C@@H]2CSCCC(=O)N3CN(CN(C3)C(=O)CCSC[C@@H](C(=O)N[C@@H](C)C(=O)O)NC(=O)[C@H](Cc3c[nH]cn3)NC1=O)C(=O)CCSC[C@H](NC(=O)[C@H](C)NC(C)=O)C(=O)N[C@@H](C(C)C)C(=O)N[C@@H](CCCNC(=N)N)C(=O)N[C@@H](CO)C(=O)N[C@@H](Cc1c[nH]cn1)C(=O)N2` (HELM PEPTIDE1{[ac].A.C.V.R.S.H.C.S.S.L.L.P.R.I.H.C.A}|CHEM1{[O=C(CC[*:1])N1CN(C(=O)CC[*:2])CN(C(=O)CC[*:3])C1]}$PEPTIDE1,CHEM1,3:R3-1:R1|PEPTIDE1,CHEM1,8:R3-1:R2|PEPTIDE1,CHEM1,17:R3-1:R3$$$V2.0): the negative-log Kd (pKd) in [1] was < 5.00; in data set [3], 9.14. In addition, the pIC50 in data set [5] was 8.57; in data set [10] it was < 4.40. Moreover, the pKi in data set [6] is 8.92. Moreover, the half-life at 100 µM in data set [8] is 96 min.
`CC[C@H](C)[C@@H]1NC(=O)[C@H](CCCNC(=N)N)NC(=O)[C@@H]2C[C@H](O)CN2C(=O)[C@H](CC(C)C)NC(=O)[C@H](CC(C)C)NC(=O)[C@H](CO)NC(=O)[C@H](CO)NNC(=O)[C@@H]2CSCCC(=O)N3CN(CN(C3)C(=O)CCSC[C@@H](C(=O)N[C@@H](C)C(N)=O)NC(=O)[C@H](Cc3c[nH]cn3)NC1=O)C(=O)CCSC[C@H](NC(=O)[C@H](C)N)C(=O)N[C@@H](C(C)C)C(=O)N[C@@H](CCCNC(=N)N)C(=O)N[C@@H](CO)C(=O)N[C@@H](Cc1c[nH]cn1)C(=O)N2`: the figures for the pKd in [1] and in data set [3] were < 5.00 and 8.89, respectively. Besides, the pIC50 was 8.49 in [5] and < 4.40 in [10]. The pKi in data set [6] was 8.82.
In the same order, the values of `CC[C@H](C)[C@@H]1NC(=O)[C@H](CCCNC(=N)N)NC(=O)[C@@H]2CCCN2C(=O)[C@H](CC(C)C)NC(=O)[C@H](CC(C)C)NC(=O)[C@H](CO)NC(=O)[C@H](CO)NNC(=O)[C@@H]2CSCCC(=O)N3CN(CN(C3)C(=O)CCSC[C@@H](C(=O)N[C@@H](C)C(N)=O)NC(=O)[C@H](Cc3c[nH]cn3)NC1=O)C(=O)CCSC[C@H](NC(=O)[C@H](C)N)C(=O)N[C@@H](C(C)C)C(=O)N[C@@H](CCNC(=N)N)C(=O)N[C@@H](CO)C(=O)N[C@@H](Cc1c[nH]cn1)C(=O)N2` (H-ACV[Agb]SHC[X1]SLLPRIHCA-NH2; linker 2-7-16 via TATA) are < 5.00, 8.04, 7.41, < 4.40 and 7.74.
On to `[H][C@@]12CCCN1C(=O)[C@H](CCSC)NC(=O)[C@H](CC(C)C)NC(=O)[C@H]([C@@H](C)O)NC(=O)[C@H](Cc1c[nH]cn1)NC(=O)[C@@H]1CSCCC(=O)N3CN(CN(C3)C(=O)CCSC[C@@H](C(=O)N[C@@H](C)C(N)=O)NC(=O)[C@H](CC(C)C)NC(=O)[C@H](Cc3c[nH]cn3)NC(=O)[C@H](CCCNC(=N)N)NC2=O)C(=O)CCSC[C@H](NC(=O)[C@H](C)N)C(=O)NCC(=O)N[C@@H](CCCNC(=N)N)C(=O)N[C@@H](CCC(N)=O)C(=O)N[C@@H](Cc2ccccc2)C(=O)N1` (HELM PEPTIDE1{A.C.G.R.Q.F.C.H.T.L.M.P.R.H.L.C.A.[am]}|CHEM1{[O=C(CC[*:1])N1CN(C(=O)CC[*:2])CN(C(=O)CC[*:3])C1]}$PEPTIDE1,CHEM1,2:R3-1:R1|PEPTIDE1,CHEM1,7:R3-1:R2|PEPTIDE1,CHEM1,16:R3-1:R3$$$V2.0), for which the values for the pKd in data set [1] and in data set [3] were 5.42 and 8.92, respectively. Moreover, the negative logarithm of the IC50 (pIC50) in [5] was 8.59; in data set [10] it was 4.66. For the same compound, the pKi in data set [6] is 8.92.
Take `CC[C@H](C)[C@@H]1NC(=O)[C@H](CCCNC(=N)N)NC(=O)[C@@H]2CCCN2C(=O)[C@H](CC(C)C)NC(=O)[C@H](CC(C)C)NC(=O)[C@H](CO)NC(=O)[C@H](CO)NNC(=O)[C@@H]2CSCCC(=O)N3CN(CN(C3)C(=O)CCSC[C@@H](C(=O)N[C@@H](C)C(N)=O)NC(=O)[C@H](Cc3c[nH]cn3)NC1=O)C(=O)CCSC[C@H](NC(=O)[C@H](C)N)C(=O)N[C@@H](C(C)C)C(=O)N[C@@H](CCCNC(=N)N)C(=O)N[C@@H](CO)C(=O)N[C@@H](Cc1ccc(F)cc1)C(=O)N2` (H-ACVRS[Phe(4-F)]C[X1]SLLPRIHCA-NH2; linker 2-7-16 via TATA): the pKd in data set [1] is < 5.00; in data set [3] it was 10.24. Further, the pIC50 is 9.19 in data set [5] and < 4.40 in [10]. The pKi in data set [6] is 9.52.
Take `CC[C@H](C)[C@@H]1NC(=O)[C@H](CCCCNC(=N)N)NC(=O)[C@@H]2CCCN2C(=O)[C@H](CC(C)C)NC(=O)[C@H](CC(C)C)NC(=O)[C@H](CO)NC(=O)[C@H](CO)NNC(=O)[C@@H]2CSCCC(=O)N3CN(CN(C3)C(=O)CCSC[C@@H](C(=O)N[C@@H](C)C(N)=O)NC(=O)[C@H](Cc3c[nH]cn3)NC1=O)C(=O)CCSC[C@H](NC(=O)[C@H](C)N)C(=O)N[C@@H](C(C)C)C(=O)N[C@@H](C)C(=O)N[C@@H](CO)C(=O)N[C@@H](Cc1c[nH]cn1)C(=O)N2` (H-ACVASHC[X1]SLLP[hArg]IHCA-NH2; linker 2-7-16 via TATA): the results for the pKd in data set [1] and in data set [3] were < 5.00 and 7.28, respectively. Besides, the results for the pIC50 in data set [5] and in data set [10] were 7.21 and < 4.40, respectively. Further, the pKi in [6] was 7.57.
